Assay results: article PMC8802302 (Journal of Medicinal Chemistry, 2021)

Key:
MYLK2 = MYLK2 (Homo sapiens, UniProt Q9H1R3); assay: NanoBRET assay follow-up; assay type: cell-based
16-member kinase panel = assay: Eurofins custom enzymatic kinase panel, count of kinases inhibited; assay type: biochemical; details: 16-member Eurofins panel, 1 μM
Summary of the method: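 Radiometric kinase assays were run with ATP at Km. Each test compound was tested at a single concentration of 1 μM, in duplicate, against each panel kinase, with results as percent of control. The count is the number of kinases at ≤ 10 PoC, i.e. inhibited ≥ 90%.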

[1] = tested on: 403 wild-type (WT) human kinases; assay: DiscoverX scanMAX kinome-wide selectivity screen; assay type: binding; details: 403 WT human kinases; for no. kinases with PoC < 10: DiscoverX scanMAX, 1 μM; for S10 (1 μM): Percentage of screened kinases with PoC values < 10 at 1 μM
PAMPA permeability = assay type: in vitro ADME; details: PBS pH 7.4, 5 h incubation
Summary of the method: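 DMSO stocks of test compound were diluted in PBS pH 7.4 and added to the donor side of a precoated PAMPA plate, with PBS pH 7.4 as acceptor, for 5 h. Both compartments were quantified by chemiluminescent nitrogen detection against a calibration curve, with background nitrogen corrected. Effective permeability was calculated from donor and acceptor concentrations, using measured rather than assumed solubility.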

NUAK1 [2] = target: T1, NUAK1 (Homo sapiens, UniProt O60285); assay: NanoBRET assay follow-up; assay type: cell-based
T1 sequence (O60285 1-661): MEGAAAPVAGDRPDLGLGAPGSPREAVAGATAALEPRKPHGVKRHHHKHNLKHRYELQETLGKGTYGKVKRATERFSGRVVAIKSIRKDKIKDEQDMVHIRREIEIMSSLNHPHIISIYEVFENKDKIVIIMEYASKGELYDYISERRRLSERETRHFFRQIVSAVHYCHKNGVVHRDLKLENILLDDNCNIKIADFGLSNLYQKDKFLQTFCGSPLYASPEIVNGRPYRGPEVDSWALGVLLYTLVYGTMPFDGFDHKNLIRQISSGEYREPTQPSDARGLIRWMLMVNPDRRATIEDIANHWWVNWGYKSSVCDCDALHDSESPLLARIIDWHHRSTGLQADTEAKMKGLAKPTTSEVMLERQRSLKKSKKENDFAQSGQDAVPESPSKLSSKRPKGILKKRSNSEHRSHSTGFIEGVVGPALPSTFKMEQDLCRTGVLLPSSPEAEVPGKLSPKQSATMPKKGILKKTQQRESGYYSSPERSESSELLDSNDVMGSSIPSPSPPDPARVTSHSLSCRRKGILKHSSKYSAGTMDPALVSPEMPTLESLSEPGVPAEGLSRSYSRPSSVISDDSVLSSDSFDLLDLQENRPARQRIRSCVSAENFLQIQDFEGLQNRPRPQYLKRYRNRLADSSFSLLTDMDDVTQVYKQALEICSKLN

MARK3 (NLuc-MARK3) = MARK3 (NLuc-MARK3) (Homo sapiens, UniProt P27448); assay: NanoBRET cellular target engagement assay; assay type: cell-based
Chain of MARK3 (NLuc-MARK3) (P27448 whole entry): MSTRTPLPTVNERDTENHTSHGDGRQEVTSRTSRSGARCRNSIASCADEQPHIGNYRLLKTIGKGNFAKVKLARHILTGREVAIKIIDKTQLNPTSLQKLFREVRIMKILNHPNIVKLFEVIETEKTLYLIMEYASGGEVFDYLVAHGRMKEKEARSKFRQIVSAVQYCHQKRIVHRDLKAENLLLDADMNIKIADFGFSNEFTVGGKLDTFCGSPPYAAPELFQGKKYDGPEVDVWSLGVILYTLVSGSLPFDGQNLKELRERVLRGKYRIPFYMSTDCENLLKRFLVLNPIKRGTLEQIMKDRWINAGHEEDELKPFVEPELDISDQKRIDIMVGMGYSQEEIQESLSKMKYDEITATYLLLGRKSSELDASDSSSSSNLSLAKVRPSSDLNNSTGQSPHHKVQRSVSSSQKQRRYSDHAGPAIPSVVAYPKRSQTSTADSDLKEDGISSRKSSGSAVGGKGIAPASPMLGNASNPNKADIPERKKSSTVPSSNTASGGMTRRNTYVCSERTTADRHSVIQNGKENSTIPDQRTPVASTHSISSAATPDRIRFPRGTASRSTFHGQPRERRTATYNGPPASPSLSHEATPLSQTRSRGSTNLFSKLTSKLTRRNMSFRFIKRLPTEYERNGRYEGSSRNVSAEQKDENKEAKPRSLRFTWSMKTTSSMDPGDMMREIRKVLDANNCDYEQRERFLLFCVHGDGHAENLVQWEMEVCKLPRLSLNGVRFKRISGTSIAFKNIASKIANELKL

TBK1 (NLuc-TBK1) = target: T2, TBK1 (NLuc-TBK1) (Homo sapiens, UniProt Q9UHD2); assay: NanoBRET cellular target engagement assay; assay type: cell-based; details: HEK293, 0.5 μM tracer K-5; n = 1 where no error, SEM n = 3
T2 sequence (Q9UHD2 1-729): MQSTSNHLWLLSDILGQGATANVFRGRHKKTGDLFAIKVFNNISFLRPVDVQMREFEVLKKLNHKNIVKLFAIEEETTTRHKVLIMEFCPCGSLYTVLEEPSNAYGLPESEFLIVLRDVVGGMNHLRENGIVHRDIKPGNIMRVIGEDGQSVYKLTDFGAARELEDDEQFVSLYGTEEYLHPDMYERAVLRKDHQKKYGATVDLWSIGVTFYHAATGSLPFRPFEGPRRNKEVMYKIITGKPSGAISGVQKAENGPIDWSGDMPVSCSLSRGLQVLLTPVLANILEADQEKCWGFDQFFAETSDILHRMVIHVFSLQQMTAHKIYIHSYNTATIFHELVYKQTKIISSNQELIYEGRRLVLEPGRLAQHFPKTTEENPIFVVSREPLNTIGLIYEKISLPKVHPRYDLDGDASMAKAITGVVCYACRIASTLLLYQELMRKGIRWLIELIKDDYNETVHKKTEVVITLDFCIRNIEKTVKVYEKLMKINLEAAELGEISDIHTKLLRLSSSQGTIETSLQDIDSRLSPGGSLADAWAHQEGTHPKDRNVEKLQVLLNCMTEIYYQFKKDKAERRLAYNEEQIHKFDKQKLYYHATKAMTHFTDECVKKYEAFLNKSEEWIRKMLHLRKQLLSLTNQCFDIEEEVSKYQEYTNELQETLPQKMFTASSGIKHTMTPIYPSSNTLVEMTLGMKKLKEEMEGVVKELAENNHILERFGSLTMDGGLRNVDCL
Summary of the method: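 HEK293 cells were grown in DMEM with 10% FBS at 37 °C under 5% CO2, passaged every 72 h with trypsin and kept below confluency. Cells expressed NanoLuc fusions (DRAK1-NLuc or NLuc-TBK1). Dose–response was run per the manufacturer's protocol, with 0.5 μM tracer K-9 for DRAK1 and 0.5 μM tracer K-5 for TBK1. SEM was reported where assays were repeated.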

MARK4 (NLuc-MARK4) = target: T3, MARK4 (NLuc-MARK4) (Homo sapiens, UniProt Q96L34); assay: NanoBRET cellular target engagement assay; assay type: cell-based; details: HEK293, 0.5 μM tracer K-5; n = 1 where no error, SEM n = 2
T3 sequence (Q96L34 1-752): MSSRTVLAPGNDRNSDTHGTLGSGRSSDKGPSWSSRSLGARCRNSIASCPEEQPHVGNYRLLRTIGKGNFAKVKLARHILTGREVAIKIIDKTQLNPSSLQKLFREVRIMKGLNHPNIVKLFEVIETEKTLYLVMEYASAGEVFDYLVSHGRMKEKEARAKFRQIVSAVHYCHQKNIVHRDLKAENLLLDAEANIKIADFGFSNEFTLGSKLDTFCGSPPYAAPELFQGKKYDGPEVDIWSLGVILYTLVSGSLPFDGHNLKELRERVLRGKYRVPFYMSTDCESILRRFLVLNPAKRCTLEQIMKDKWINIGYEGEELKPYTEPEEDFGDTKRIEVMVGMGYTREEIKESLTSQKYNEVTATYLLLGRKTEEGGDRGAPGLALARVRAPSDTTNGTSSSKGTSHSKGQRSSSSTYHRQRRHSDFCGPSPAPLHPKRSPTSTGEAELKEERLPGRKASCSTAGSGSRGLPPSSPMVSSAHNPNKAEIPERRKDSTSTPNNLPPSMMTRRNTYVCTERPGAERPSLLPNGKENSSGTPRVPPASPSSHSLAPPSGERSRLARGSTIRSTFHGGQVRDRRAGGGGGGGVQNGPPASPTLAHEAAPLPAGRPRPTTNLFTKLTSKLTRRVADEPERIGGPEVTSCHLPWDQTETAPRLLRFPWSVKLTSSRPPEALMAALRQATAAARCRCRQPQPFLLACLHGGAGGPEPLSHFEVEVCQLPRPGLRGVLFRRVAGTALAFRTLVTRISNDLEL

DRAK1 (DRAK1-NLuc) = target: T4, DRAK1 (DRAK1-NLuc) (Homo sapiens, UniProt Q9UEE5); assay: NanoBRET cellular target engagement assay; assay type: cell-based; details: HEK293, 0.5 μM tracer K-9; n = 1 where no error, SEM n = 3
T4 sequence (Q9UEE5 1-414): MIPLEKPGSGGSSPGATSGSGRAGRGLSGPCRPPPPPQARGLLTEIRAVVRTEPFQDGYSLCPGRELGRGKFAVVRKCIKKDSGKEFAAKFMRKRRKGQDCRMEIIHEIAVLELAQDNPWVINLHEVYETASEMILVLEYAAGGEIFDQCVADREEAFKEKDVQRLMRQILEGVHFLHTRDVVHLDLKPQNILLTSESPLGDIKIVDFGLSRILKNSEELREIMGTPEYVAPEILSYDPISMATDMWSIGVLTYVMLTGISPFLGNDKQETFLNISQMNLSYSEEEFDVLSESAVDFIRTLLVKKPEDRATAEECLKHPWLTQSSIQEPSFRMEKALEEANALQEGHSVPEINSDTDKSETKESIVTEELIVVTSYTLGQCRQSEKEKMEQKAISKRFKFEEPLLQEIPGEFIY

LRRK2 = LRRK2 (Homo sapiens, UniProt Q5S007); assay: NanoBRET assay follow-up; assay type: cell-based; details: singlicate (n = 1) dose–response
Chain of LRRK2 (Q5S007 whole entry): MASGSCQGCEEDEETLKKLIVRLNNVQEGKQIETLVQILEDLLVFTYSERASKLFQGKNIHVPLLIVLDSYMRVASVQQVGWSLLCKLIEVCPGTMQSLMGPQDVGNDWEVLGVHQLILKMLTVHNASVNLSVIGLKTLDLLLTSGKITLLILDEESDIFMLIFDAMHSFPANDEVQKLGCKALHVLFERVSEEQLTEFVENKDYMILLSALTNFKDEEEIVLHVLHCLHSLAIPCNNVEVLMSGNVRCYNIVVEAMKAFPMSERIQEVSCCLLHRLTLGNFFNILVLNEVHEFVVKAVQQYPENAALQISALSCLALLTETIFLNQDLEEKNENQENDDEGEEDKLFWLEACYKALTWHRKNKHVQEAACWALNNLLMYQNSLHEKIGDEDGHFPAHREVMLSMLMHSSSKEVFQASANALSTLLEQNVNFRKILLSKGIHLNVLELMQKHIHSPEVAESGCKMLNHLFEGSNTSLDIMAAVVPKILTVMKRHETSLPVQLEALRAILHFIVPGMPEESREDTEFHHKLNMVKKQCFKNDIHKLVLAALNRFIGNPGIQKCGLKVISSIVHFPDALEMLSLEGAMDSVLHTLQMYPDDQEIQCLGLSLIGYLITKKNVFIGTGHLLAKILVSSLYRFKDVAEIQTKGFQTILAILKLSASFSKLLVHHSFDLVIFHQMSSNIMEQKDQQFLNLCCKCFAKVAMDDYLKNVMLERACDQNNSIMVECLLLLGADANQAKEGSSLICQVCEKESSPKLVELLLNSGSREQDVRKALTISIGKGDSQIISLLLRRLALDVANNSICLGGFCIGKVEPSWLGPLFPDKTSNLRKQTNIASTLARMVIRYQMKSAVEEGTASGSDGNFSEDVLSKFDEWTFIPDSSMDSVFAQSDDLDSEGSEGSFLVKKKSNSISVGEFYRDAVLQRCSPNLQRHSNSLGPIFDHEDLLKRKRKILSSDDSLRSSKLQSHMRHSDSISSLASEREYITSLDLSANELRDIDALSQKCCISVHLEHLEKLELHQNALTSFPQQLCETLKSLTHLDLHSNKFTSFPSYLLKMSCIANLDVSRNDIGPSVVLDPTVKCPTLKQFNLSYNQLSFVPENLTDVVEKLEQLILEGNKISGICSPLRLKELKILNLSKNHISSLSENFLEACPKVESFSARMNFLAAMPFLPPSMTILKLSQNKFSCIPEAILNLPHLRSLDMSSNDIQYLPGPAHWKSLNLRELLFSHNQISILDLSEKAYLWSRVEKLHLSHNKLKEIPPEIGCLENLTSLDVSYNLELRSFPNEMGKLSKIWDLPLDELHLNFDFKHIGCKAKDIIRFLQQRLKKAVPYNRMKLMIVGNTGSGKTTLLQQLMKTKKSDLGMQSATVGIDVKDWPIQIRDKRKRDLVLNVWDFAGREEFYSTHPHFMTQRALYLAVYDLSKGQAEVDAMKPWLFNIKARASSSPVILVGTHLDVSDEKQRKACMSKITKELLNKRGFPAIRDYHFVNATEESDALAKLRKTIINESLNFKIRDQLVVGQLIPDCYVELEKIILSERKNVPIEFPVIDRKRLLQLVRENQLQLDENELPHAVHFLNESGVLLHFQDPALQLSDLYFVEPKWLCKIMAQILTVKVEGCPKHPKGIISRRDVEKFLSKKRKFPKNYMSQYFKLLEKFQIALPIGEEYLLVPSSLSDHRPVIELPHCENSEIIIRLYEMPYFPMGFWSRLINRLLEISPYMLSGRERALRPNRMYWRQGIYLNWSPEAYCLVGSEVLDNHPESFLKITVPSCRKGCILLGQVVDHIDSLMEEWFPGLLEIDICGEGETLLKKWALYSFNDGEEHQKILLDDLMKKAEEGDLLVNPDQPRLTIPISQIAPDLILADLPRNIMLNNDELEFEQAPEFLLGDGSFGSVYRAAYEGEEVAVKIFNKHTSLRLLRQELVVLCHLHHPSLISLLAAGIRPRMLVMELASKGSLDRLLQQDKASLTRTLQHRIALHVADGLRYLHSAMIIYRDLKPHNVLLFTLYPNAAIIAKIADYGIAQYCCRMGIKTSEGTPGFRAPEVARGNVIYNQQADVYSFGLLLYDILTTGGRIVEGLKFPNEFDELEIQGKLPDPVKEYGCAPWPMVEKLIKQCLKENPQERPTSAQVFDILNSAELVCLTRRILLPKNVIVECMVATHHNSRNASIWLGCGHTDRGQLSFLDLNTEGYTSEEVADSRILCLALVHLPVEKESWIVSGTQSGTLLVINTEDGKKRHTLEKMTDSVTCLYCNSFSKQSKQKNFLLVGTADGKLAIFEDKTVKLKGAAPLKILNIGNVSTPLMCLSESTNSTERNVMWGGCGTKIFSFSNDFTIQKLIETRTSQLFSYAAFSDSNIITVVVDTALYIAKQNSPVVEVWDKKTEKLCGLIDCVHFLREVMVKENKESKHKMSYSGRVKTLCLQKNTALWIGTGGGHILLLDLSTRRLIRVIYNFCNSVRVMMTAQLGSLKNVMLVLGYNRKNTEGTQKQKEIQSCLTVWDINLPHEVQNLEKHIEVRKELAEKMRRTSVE

TYK2 = TYK2 (Homo sapiens, UniProt P29597); assay: NanoBRET assay follow-up; assay type: cell-based; details: singlicate (n = 1) dose–response
Chain of TYK2 (P29597 whole entry): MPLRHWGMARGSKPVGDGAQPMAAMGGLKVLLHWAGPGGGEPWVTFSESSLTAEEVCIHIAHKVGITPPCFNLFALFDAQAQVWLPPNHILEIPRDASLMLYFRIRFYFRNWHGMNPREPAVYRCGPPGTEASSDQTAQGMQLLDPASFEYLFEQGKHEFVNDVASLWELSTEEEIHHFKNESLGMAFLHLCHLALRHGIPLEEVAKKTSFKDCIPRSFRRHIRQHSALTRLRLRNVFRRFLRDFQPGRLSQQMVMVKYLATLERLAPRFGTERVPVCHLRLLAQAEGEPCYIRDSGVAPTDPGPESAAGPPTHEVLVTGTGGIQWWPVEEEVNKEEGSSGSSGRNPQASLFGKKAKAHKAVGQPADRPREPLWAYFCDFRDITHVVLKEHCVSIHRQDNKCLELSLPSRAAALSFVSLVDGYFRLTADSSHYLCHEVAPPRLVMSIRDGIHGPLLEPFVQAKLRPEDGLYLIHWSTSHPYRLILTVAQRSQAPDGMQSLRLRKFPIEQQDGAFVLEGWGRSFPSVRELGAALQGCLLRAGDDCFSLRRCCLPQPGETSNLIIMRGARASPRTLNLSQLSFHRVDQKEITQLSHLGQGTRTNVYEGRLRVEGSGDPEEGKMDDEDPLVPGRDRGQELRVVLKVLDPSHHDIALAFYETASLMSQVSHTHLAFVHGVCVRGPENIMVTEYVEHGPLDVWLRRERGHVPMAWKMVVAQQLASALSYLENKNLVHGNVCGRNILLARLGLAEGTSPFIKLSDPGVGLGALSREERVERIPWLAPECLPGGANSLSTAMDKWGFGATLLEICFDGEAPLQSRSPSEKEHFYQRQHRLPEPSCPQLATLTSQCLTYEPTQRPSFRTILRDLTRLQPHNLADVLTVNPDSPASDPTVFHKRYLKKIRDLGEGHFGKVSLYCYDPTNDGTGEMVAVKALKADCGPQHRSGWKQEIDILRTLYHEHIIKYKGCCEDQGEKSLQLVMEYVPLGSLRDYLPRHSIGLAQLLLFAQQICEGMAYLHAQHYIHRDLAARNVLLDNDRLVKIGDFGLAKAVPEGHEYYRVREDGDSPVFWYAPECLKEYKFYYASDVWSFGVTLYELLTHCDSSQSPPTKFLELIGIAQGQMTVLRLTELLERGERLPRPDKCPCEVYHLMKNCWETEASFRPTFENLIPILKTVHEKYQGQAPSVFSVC

NUAK1 [3] = target: T1, NUAK1; assay: Eurofins kinase enzymatic radiometric assay; assay type: biochemical; details: enzymatic IC50 values
Summary of the method: (§1)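 Both kinases of each pair (NUAK1/NUAK2; TBK1/IKKε) were tested in radiometric assays with ATP at Km. Test compounds were run as 9-point dose–response curves in duplicate. IC50 values for the two kinases were then compared as a fold difference.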

TBK1 = target: T5, TBK1 (Homo sapiens, UniProt Q9UHD2); assay: Eurofins kinase enzymatic radiometric assay; assay type: biochemical; details: enzymatic IC50 values
T5 sequence (Q9UHD2 1-729): T2 sequence (Q9UHD2 1-729)
Summary of the method: as §1

Chain of MYLK2 (Q9H1R3 whole entry): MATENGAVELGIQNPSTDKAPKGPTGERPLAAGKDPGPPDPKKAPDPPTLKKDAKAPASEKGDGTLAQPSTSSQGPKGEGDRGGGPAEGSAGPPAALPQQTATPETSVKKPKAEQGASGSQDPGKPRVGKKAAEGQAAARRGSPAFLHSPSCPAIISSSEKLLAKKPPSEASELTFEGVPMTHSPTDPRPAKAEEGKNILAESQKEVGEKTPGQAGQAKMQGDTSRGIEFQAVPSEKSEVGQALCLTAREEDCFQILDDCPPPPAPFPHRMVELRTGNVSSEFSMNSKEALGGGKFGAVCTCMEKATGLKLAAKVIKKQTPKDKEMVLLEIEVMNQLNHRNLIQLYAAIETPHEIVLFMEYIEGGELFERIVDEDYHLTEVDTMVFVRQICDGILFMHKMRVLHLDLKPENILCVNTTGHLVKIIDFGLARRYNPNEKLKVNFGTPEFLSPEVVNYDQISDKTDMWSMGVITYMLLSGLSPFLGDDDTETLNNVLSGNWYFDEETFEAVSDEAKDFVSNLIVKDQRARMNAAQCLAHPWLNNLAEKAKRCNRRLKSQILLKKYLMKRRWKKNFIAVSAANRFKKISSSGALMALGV

SMILES	no. kinases ≤ 10 PoC in enzyme panel (16-member kinase panel)	Pe (permeability coefficient, PAMPA) (PAMPA permeability)	no. kinases with PoC < 10 [1]	S10 (1 μM) [1]	further results
Cc1nn(CC(F)(F)F)cc1Nc1nccc(NCCc2cnc[nH]2)n1 [Compound 15, N^4-(2-(1H-Imidazol-5-yl)ethyl)-N^2-(3-methyl-1-(2,2,2-trifluoroethyl)-1H-pyrazol-4-yl)pyrimidine-2,4-diamine]	0	low permeability	0		fold loss in potency, enzymatic versus NanoBRET, MYLK2 (MYLK2): < 10 fold; MYLK2 NanoBRET IC50 (MYLK2; singlicate (n = 1) dose–response): single digit micromolar activity
O=C(NCCCNc1nc(Nc2cccc(NC(=O)N3CCCC3)c2)ncc1I)c1cccs1 [BX-795, reference compound]	16				IC50 (NUAK1 [2]): 187 nM; fold loss in potency, enzymatic to NanoBRET, NUAK1 (NUAK1 [2]; published enzymatic IC50 vs NanoBRET IC50): ~34 fold; IC50 (MARK3 (NLuc-MARK3)): 515 nM
Cc1nn(CC(F)(F)F)cc1Nc1ncc(C2CC2)c(NCCc2c[nH]cn2)n1 [Compound 3, N^4-(2-(1H-Imidazol-4-yl)ethyl)-5-cyclopropyl-N^2-(3-methyl-1-(2,2,2-trifluoroethyl)-1H-pyrazol-4-yl)pyrimidine-2,4-diamine]	0	low permeability	2	0.005	LRRK2 NanoBRET IC50 (LRRK2): did not have any activity
NS(=O)(=O)c1ccc(CNc2nc(Nc3cccc(NC(=O)N4CCCC4)c3)ncc2Br)cc1 [Compound 13, N-(3-((5-Bromo-4-((4-sulfamoylbenzyl)amino)pyrimidin-2-yl)amino)phenyl)pyrrolidine-1-carboxamide]	4	below the limit of quantitation		0.03	fold difference between NUAK1 and NUAK2 (NUAK1 [3]): ~3 fold
Cc1nn(CC(F)(F)F)cc1Nc1ncc(C2CC2)c(NCc2ccc(S(N)(=O)=O)cc2)n1 [Compound 5, 4-(((5-Cyclopropyl-2-((3-methyl-1-(2,2,2-trifluoroethyl)-1H-pyrazol-4-yl)amino)pyrimidin-4-yl)amino)methyl)benzenesulfonamide]	1	below the limit of quantitation	2	0.005	fold difference in potency for TBK1 and IKKε (TBK1): 8 fold

Now from value to compound, other results behind:

no. kinases ≤ 10 PoC in enzyme panel (16-member kinase panel)	Pe (permeability coefficient, PAMPA) (PAMPA permeability)	SMILES	no. kinases with PoC < 10 [1]	S10 (1 μM) [1]	further results
16		O=C(NCCCNc1nc(Nc2cccc(NC(=O)N3CCCC3)c2)ncc1Br)C1CCC1 [Compound 18, N-(3-((5-Bromo-4-((3-(cyclobutanecarboxamido)propyl)amino)pyrimidin-2-yl)amino)phenyl)pyrrolidine-1-carboxamide]	90	0.223	TBK1 NanoBRET IC50 (TBK1 (NLuc-TBK1)): submicromolar; MARK3 NanoBRET IC50 (MARK3 (NLuc-MARK3); HEK293, 0.5 μM tracer K-9, n = 1 where no error, SEM n = 2): submicromolar; MARK4 NanoBRET IC50 (MARK4 (NLuc-MARK4)): submicromolar; DRAK1 NanoBRET IC50 (DRAK1 (DRAK1-NLuc)): submicromolar
0	below the limit of quantitation	NS(=O)(=O)c1ccc(CNc2ccnc(Nc3cccc(NC(=O)N4CCCC4)c3)n2)cc1 [Compound 16, N-(3-((4-((4-Sulfamoylbenzyl)amino)pyrimidin-2-yl)amino)phenyl)pyrrolidine-1-carboxamide]	1		TYK2 NanoBRET IC50 (TYK2): did not have any activity
0		NS(=O)(=O)c1ccc(CNc2ccnc(Nc3cccc(CN4CCOCC4)c3)n2)cc1 [Compound 19, 4-(((2-((3-(Morpholinomethyl)phenyl)amino)pyrimidin-4-yl)amino)methyl)benzenesulfonamide]	3	0.007	TYK2 NanoBRET IC50 (TYK2): did not have any activity
